Here are results for one compound from ChEMBL document CHEMBL2331230, “Synthesis, anticancer and antioxidant activities of 2,4,5-trimethoxy chalcones and analogues from asaronaldehyde: structure-activity relationship” (Eur J Med Chem, 2013).

In brackets after ≈: the same amount, converted by molar mass.

Test [1] is described as follows: Antioxidant activity assessed as nitric oxide scavenging activity after 2.5 hrs by Griess assay. The test is classed as functional. Summed up:
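Sodium nitroprusside, 10 mM in phosphate saline buffer pH 7.4, added to samples at various concentrations and held 2.5 h at room temperature. Nitrite detected with Griess reagent at 546 nm against a blank. Inhibition (%) = (1 − A1/A0)×100, with A0 the control. Ascorbic acid as standard. Means of triplicates from three independent experiments.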

Test [2] is described as follows: Antioxidant activity in rat erythrocytes assessed as inhibition of phenyl hydrazine-induced haemolysis after 1 hr. The test is classed as functional, cell-based. The settings on record: erythrocyte. In short, it runs like this: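 20% PCV erythrocyte suspension made from rat blood. Samples at various concentrations combined with 0.5 mM phenyl hydrazine and erythrocyte suspension in phosphate buffered saline (3 ml total). Incubated 37 °C for 1 h, centrifuged 1000 g for 10 min, supernatant absorbance at 540 nm. α-Tocopherol as positive control.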

In a further test the test system is SW982. Briefly: Cytotoxicity against human SW982 cells assessed as growth inhibition after 72 hrs by MTT assay. It counts as functional, cell-based. The settings on record: SW982, 72 h. In short, it runs like this: (§1)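 Cells grown in DMEM with 10% FBS, seeded at 10,000 per well, and treated after 24 h with a concentration series ending at […]; pristimerin as positive control. After 72 h, MTT (5 mg/ml) added for 3 h. Formazan dissolved in DMSO, read at 570 nm. IC50 is the concentration giving 50% growth inhibition; mean ± S.D. of three tests in triplicate.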

A further test concerns MCF7. Briefly: Cytotoxicity against human MCF7 cells assessed as growth inhibition after 72 hrs by MTT assay. It counts as functional, cell-based. The note with it: MCF7, 72 h. Summed up:
as §1

The next test deals with HeLa. Briefly: Cytotoxicity against human HeLa cells assessed as growth inhibition after 72 hrs by MTT assay. The test is classed as functional, cell-based. Summed up:
as §1

In test [3] the test system is Radical scavenging activity. Briefly: Antioxidant activity assessed as DPPH free radical scavenging activity after 15 mins by spectrophotometric analysis. It counts as functional. Summed up:
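Test samples at several concentrations mixed with stock DPPH (final concentration not stated), made up to 3 ml in methanol, incubated 15 min. Absorbance at 517 nm read against a sample-free blank. Ascorbic acid at various concentrations as standard. Values are means of triplicates from three independent experiments.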

With `COc1cc(OC)c(C2CC(=O)c3cc(O)ccc3O2)cc1OC` (stereo unspecified), the IC50 was 2.434 µg/mL (≈ 7.37 µM) in test [1]; 2.14 µg/mL (≈ 6.48 µM) in test [2]; greater than 150 µM in the test with SW982; greater than 150 µM in the test on MCF7; greater than 150 µM in the test on HeLa; 4.566 µg/mL (≈ 13.8 µM) in test [3].
